Paper PMC3656605 (Nature, 2012)

Key:
[1] = test system: HIF in IDH1 R132H immortalized human astrocytes; type: cell-based; conditions: 21% oxygen, increasing amounts for 16 hours
Summary of the method: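 Immortalized human astrocytes (passage 10) expressing wild-type or mutant IDH1 were dosed with test compound for 16 h before lysis in 50 mM Tris pH 8.0, 120 mM NaCl, 0.5% NP-40 with protease inhibitors. Extracts were run on 10% SDS-PAGE and transferred to nitrocellulose. Blots were blocked in TBS/5% milk, probed with anti-HIF1α monoclonal antibody, and detected by HRP-secondary chemiluminescence.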

Tet2 = assay: Inhibition of Tet2, 14CO2 release, double stranded oligonucleotide substrate; type: biochemical, murine; conditions: in vitro; 120 µM 2-oxo-[1-14C]glutarate
collagen P4H-I [2] = assay: Inhibition of collagen P4H-I, 14CO2 release; type: biochemical, human; conditions: in vitro; 100 µM 2-oxo-[1-14C]glutarate
EglN2 [3] = molecular target: T1, EglN2 (Homo sapiens, UniProt Q96KS0); type: biochemical; conditions: low mM concentrations, reactions lacking exogenous 2-OG
T1 sequence (Q96KS0 whole entry): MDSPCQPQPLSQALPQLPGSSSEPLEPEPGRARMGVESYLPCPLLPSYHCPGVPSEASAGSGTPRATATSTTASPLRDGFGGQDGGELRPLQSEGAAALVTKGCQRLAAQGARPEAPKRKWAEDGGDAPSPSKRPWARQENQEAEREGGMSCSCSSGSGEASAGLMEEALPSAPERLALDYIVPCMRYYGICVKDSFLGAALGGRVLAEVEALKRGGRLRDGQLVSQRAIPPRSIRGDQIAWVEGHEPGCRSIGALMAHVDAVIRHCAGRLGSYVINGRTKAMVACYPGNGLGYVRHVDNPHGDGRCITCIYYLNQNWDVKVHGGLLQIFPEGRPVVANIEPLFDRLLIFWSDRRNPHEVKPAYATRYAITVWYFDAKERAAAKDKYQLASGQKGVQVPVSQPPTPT

EglN1 [4] = molecular target: T2, EglN1 (Homo sapiens, UniProt Q9GZT9); type: biochemical
T2 sequence (Q9GZT9 whole entry): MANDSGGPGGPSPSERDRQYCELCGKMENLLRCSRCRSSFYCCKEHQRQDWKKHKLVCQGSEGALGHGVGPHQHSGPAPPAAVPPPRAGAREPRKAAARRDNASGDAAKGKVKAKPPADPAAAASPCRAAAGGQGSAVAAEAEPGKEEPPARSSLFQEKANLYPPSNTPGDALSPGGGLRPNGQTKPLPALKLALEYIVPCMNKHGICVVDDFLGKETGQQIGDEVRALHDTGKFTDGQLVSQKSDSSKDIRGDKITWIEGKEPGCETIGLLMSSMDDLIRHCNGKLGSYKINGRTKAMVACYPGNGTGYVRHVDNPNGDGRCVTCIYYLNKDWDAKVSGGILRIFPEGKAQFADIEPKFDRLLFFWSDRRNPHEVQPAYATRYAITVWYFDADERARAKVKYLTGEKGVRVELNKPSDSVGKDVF

[5] = test system: JMJD2D histone demethylase; assay: JMJD2D histone demethylase activity; type: biochemical; conditions: data not shown; for Inhibition of JMJD2D histone demethylase (in words): in vitro
FIH = assay: Inhibition of FIH, 14CO2 release, synthetic peptide substrate; type: biochemical, human; conditions: in vitro; 10 µM 2-oxo-[1-14C]glutarate
EglN3 = EglN3 (Homo sapiens, UniProt Q9H6Z9); type: biochemical; conditions: standard assay conditions, 10 μM 2-OG
Chain of EglN3 (Q9H6Z9 whole entry): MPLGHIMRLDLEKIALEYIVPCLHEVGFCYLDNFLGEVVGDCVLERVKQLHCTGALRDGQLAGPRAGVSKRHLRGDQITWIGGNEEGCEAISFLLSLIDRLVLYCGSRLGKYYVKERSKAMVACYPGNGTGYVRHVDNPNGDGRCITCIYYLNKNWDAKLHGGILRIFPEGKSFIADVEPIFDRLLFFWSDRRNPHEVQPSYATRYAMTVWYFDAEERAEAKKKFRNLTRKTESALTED

collagen P4H-I [6] = type: biochemical, human; conditions: no exogenous 2-OG
Tet1 = assay: Inhibition of Tet1, 14CO2 release, double stranded oligonucleotide substrate; type: biochemical, murine; conditions: in vitro; 120 µM 2-oxo-[1-14C]glutarate
EglN2 [7] = molecular target: T1, EglN2; type: biochemical; conditions: standard assay conditions, 10 μM 2-OG
EglN1 [8] = molecular target: T2, EglN1; type: biochemical; remark: listed apart in the source

Inhibition of TET2 methyl cytosine hydroxylase (in words) (Tet2) | Promotion of EglN2 activity (EglN2 [3]) | Prolyl hydroxylation of HIF1α by EglN1 (EglN1 [4]; increasing R-2HG with 10 μM 2-OG, concentrations as high as 100 mM) | Promotion of EglN1 activity (EglN1 [4]; low mM concentrations, reactions lacking exogenous 2-OG) | Promotion of JMJD2D histone demethylase activity [5] | Inhibition of JMJD2D histone demethylase (in words) [5] | Inhibition of HIF asparaginyl hydroxylase FIH (in words) (FIH) | IC50 (EglN3; read-out: IC50, EglN3 inhibition) | Promotion of collagen prolyl 4-hydroxylase activity (collagen P4H-I [6]) | Inhibition of TET1 methyl cytosine hydroxylase (in words) (Tet1) | IC50 (EglN2 [7]; read-out: IC50, EglN2 inhibition) | Release of 14CO2 in EglN1 assays (EglN1 [8]; increasing amounts of R-2HG added to 10 μM 2-oxo-[1-14C]glutarate) | Inhibition of EglN3 (in words) (EglN3) | Inhibition of EglN2 (in words) (EglN2 [7]) | Inhibition of EglN1 (in words) (EglN1 [8]; standard assay conditions, 10 μM 2-OG) | Structure (SMILES) | Resistance of R132H-expressing cells to the agent (HIF immunoblot) [1] | Inhibition of collagen prolyl 4-hydroxylases (in words) (collagen P4H-I [2])
– | – | – | – | – | – | – | – | – | – | – | – | – | – | – | COC(=O)CNC(=O)C(=O)OC [DMOG] | relatively resistant | –
inhibit | promoted | without decreasing | promoted | did not promote | inhibit | inhibit | > 5 mM | did not promote | inhibit | > 5 mM | progressively decreased | – | – | – | O=C(O)CC[C@@H](O)C(=O)O [R-2HG, R-2-hydroxyglutarate] | – | inhibit
inhibit | – | – | – | – | inhibit | inhibit | – | – | inhibit | – | – | micromolar to low millimolar inhibitor | micromolar to low millimolar inhibitor | micromolar to low millimolar inhibitor | O=C(O)CC[C@H](O)C(=O)O [S-2HG, S-2-hydroxyglutarate] | – | inhibit
